# From the EternaBench riboswitch data
# Tested on: MS2 coat protein
# Assay: apparent Kd, MS2 coat protein; higher = weaker binding; RNA-MaP array
# Procedure, shortened: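 Designed RNAs were transcribed on an Illumina sequencing chip from sequenced DNA templates. They were incubated at room temperature with fluorescently labeled MS2 coat protein at 1.5 nM to 3 μM, for 0.8–1.5 h at the lowest to 10–20 min at the highest concentrations, in Tris-HCl pH 7.5 buffer with KCl, MgCl2, BSA, DTT, tRNA and Tween20, with or without input ligand. Apparent Kd is the median of per-cluster binding-curve fits. Designs measured on fewer than 10 clusters were excluded.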
# [1] = designed as: ON switch for tryptophan, no ligand
# [2] = ligand present: tryptophan, designed as: ON switch for tryptophan
# [3] = designed as: OFF switch for flavin mononucleotide, no ligand
# [4] = ligand present: flavin mononucleotide, designed as: OFF switch for flavin mononucleotide
# [5] = designed as: ON switch for flavin mononucleotide, no ligand
# [6] = ligand present: flavin mononucleotide, designed as: ON switch for flavin mononucleotide
sequence,measurement,setting,value
CGGAGUAUGACGGCCGCCACUUGCCGGGCGCAGCUGGCUGCUUGACAUGAGGAUCACCCAUGUCCAAGGACCGGGUCAUUCCUCG,apparent Kd,[1],121 nM
same,apparent Kd,[2],83.9 nM
UUGUCCCGAGGAUAUGAGAGGGAGUACAUGAGGAUCACCCAUGUCAUGAAUCUUCAUAUCUCAGAAGGCGGUUGAU,apparent Kd,[3],4.85 nM
same,apparent Kd,[4],6.24 nM
CAGAACAACGAAGGAUAUGCGAAACAUGAGGAUCACCCAUGUGUGGUUUUACUCAAACACCUGUCGCAGAAGGUCGCGUAACGA,apparent Kd,[3],37.9 nM
same,apparent Kd,[4],31.1 nM
AAACUAUGAGGAUAUACAUGAGGAUCACCCAUGUCGGUACUGGUAUGGCCCUGAUCCCGUAGAAGGCAUCGGUC,apparent Kd,[3],369 nM
same,apparent Kd,[4],436 nM
CCGCGUGCGGAAGGAUAUAUCCUAUGUUAGGAAAAUAACACAUGAGGAUCACCCAUGUCGAAGAGAUAGAAGGUCCGACAUACA,apparent Kd,[5],29.5 nM
same,apparent Kd,[6],14 nM
AUGCCACUUAAGAAGGCGGCGUGAUGCUUAGCGUUGAGACAUGAGGAUCACCCAUGUGACGUACCCGAGGAUAUUAAUGGAAUC,apparent Kd,[5],17 nM
same,apparent Kd,[6],11.7 nM
GUUAGUUACACGGCCGCCACUCUUUGGCUUGGCUCAAGCUCCCAACAUGAGGAUCACCCAUGUCAGAGGACCGGGUGAACAACGU,apparent Kd,[1],134 nM
same,apparent Kd,[2],112 nM
GGAUGUAGACAGGAUAUUGCCAUUCCAAUGCGCCAAGAAGGGUCUACAUGAGGAUCACCCAUGUAAAGAAUAGG,apparent Kd,[3],207 nM
same,apparent Kd,[4],106 nM
UCAUCUGGGUCUUUGGUGCACAUGAGGAUCACCCAUGUAACUUAGGAUAUUAGUUAUGAUAUGAUUAAGAAGGAAGUCGCUAUU,apparent Kd,[3],15.2 nM
same,apparent Kd,[4],16.9 nM
AACAUGUCUCAAGGAUAUAAAACGCUAAAUGGCUUAGAAGGUGAGGCCGCUGUGAGGAUCCCUGACAUGAGGAUCACCCAUGUC,apparent Kd,[5],10.8 nM
same,apparent Kd,[6],9.76 nM
CCUUAUUCAUAGAAGGAGUUCAUCCUACGUGGACUAGGAUAUAUAUUCGACAUGAGGAUCACCCAUGUAUCUGAGAUCGUGGUA,apparent Kd,[3],29.3 nM
same,apparent Kd,[4],26.2 nM
GGAUAAACUCAGAAGGAACGGCUCAAGUAAUAGUAAGGAUAUGACUGUAGGACUACAUGAGGAUCACCCAUGUUGAUGAAACAG,apparent Kd,[5],8.03 nM
same,apparent Kd,[6],7.91 nM
AAAGCUACCAAAGGAUAUUGUUUCCAUCACACAUGAGGAUCACCCAUGUAGCCAUAAACGGAUCGCAAGAAGGUUGGGAAAGUG,apparent Kd,[5],18.3 nM
same,apparent Kd,[6],9.07 nM
UGACUGUGUGAGAAGGUGUUCCGCGCCCGGCCACAAGGAUAUCACAACGCUGCCCUACAUGAGGAUCACCCAUGUGAUUGCUAC,apparent Kd,[5],29.5 nM
same,apparent Kd,[6],25.8 nM
CAUUCACUAACUCCACAUGAGGAUCACCCAUGUUGAGGUCCGAGAAGGUGCACUACGUGGGAGCGCAAGGAUAUCGCCUAGUAA,apparent Kd,[5],9.84 nM
same,apparent Kd,[6],7.64 nM
CAUCAAAAGCUAGGAUAUACCUAGAGUACCGGAACAUGAGGAUCACCCAUGUUAGAGUGAUGCUGGUAGAAGGAGCUGGUAAAG,apparent Kd,[5],31.9 nM
same,apparent Kd,[6],15.8 nM
GUCGAGAUUCAAGGAUAUCCGAUCUUACGCAUAGUAGAAUGACAUGAGGAUCACCCAUGUGUCCAGGAGAAGGUGAAUGGAUUU,apparent Kd,[3],33.3 nM
same,apparent Kd,[4],21.6 nM
